Experimental data as given in ChEMBL document CHEMBL1949545, “Synthesis and evaluation of malonate-based inhibitors of phosphosugar-metabolizing enzymes: class II fructose-1,6-bis-phosphate aldolases, type I phosphomannose isomerase, and phosphoglucose isomerase” (Bioorg Med Chem, 2012).
Active and inactive are the calls of the source. No cut-off for these calls is given here.

Columns and labels:
[1] = system: Mycobacterium tuberculosis; assay: Antimicrobial activity against Mycobacterium tuberculosis at 1 mM; format: functional, organism-based
Yersinia pestis = assay: Antimicrobial activity against Yersinia pestis at 1 mM; format: functional, organism-based
Candida albicans = assay: Antimicrobial activity against Candida albicans at 1 mM; format: functional, organism-based
Procedure, shortened: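 Growth inhibition was tested in cultivated microbial cultures at concentrations up to 1 mM.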

[2] = target: T1, Fructose-bisphosphate aldolase A (Oryctolagus cuniculus, UniProt P00883); assay: Inhibition of rabbit muscle FBA-1
T1 sequence (P00883 whole entry): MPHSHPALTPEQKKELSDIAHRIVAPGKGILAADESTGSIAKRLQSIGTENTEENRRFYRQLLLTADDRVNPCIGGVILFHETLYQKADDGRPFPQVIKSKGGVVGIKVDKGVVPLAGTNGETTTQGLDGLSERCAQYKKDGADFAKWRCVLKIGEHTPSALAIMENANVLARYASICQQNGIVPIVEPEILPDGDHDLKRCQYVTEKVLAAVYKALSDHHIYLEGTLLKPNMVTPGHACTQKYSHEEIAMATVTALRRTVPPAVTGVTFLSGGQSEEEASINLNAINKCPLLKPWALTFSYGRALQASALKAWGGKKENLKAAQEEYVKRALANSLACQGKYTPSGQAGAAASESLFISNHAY

[3] = Inhibition of Candida albicans FBA-2
[4] = Inhibition of Helicobacter pylori FBA-2
[5] = Inhibition of Mycobacterium tuberculosis FBA-2
[6] = Inhibition of Yersinia pestis FBA-2
[7] = Inhibition of yeast PGI; set-up: species or system Saccharomyces cerevisiae
[8] = Inhibition of Escherichia coli PMI

Row | SMILES | Activity [1] | Activity (Yersinia pestis) | Activity (Candida albicans) | Ki [2] [µM] | Ki [3] [µM] | Ki [4] [µM] | Ki [5] [µM] | Ki [6] [µM] | IC50 [7] [µM] | IC50 [8] [µM] | Ki [7] [µM] | Ki [8] [µM]
1 | O=C(COP(=O)(O)O)N(O)CCCCOP(=O)(O)O | inactive | inactive | inactive |  |  |  |  |  |  |  |  | 
2 | O=C(O)C(CCCCN(O)C(=O)COP(=O)(O)O)C(=O)O | inactive | inactive | inactive | 257 | 0.05 | 0.04 | 0.004 | 0.008 |  |  |  | 
3 | O=C(NO)[C@@H](O)[C@H](O)[C@H](O)CO |  |  |  |  |  |  |  |  | 5540 | 10000 |  | 
4 | O=C(O)C(CC(=O)N(O)CCCCOP(=O)(O)O)C(=O)O | inactive | inactive | inactive | 500 | 2300 | 250 | 500 | 1500 |  |  |  | 
5 | O=C(CO)N(O)CCCCOP(=O)(O)O |  |  |  | > 1000 | 0.76 | 1.2 | 0.175 | 0.08 |  |  |  | 
6 | O=C(NO)[C@@H](O)[C@H](O)[C@H](O)COP(=O)(O)O |  |  |  |  |  |  |  |  |  |  | 0.23 | 0.08
7 | NO.O=C(O)C(C[C@@H](O)[C@@H](O)[C@H](O)C(=O)NO)C(=O)O |  |  |  |  |  |  |  |  | 2290 |  |  | 162
